Paper PMC3714013 (Chemistry & biology, 2013)
Like-named read-outs stand apart in the source and are kept apart here. One block for each molecule: values may come before it. Positions of bridges follow the written chain, without caps; N, C: chain ends. No end group written: not given here.

Legend:
[1] = target: T1, MC1R (Homo sapiens, UniProt Q01726); test: Competitive; format: binding
Method in brief: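 Intact HEK 293T cells were transiently transfected with a human MC1R construct (calcium phosphate), harvested after 20 h and plated at 10,000–70,000 cells/well in binding buffer. Eu-NDP-MSH ([…]) plus 3-fold dilutions of test peptide (9.0×10−6M to 4.6×10−10M) were incubated for 2 h at 37°C. Read-out was time-resolved fluorescence. Tracer Kd came from saturation binding. Three independent experiments, in duplicate.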

[2] = target: human MC4R (Homo sapiens, UniProt P32245); test: Competitive; format: binding
Chain of human MC4R (P32245 whole entry): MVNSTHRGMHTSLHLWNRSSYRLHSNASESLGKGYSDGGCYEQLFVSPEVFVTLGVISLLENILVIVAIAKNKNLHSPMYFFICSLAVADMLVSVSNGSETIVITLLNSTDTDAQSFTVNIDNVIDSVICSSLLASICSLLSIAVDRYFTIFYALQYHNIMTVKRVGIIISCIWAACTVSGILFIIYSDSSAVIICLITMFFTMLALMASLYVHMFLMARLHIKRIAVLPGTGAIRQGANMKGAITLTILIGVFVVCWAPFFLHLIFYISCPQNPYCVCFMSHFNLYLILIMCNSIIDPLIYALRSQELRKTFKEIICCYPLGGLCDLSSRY
Method in brief: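 Intact HEK293T cells transiently transfected (calcium phosphate) with human MC4R, harvested 20 h later, in L*R binding buffer at 10,000–70,000 cells/well. […] Washed, DELFIA enhancement, time-resolved fluorescence. Three independent experiments in duplicate.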

[3] = target: T1, MC1R; conditions: cited from earlier work
[4] = tested on: Adult male Wistar rats; test: AgRP-induced weight gain in free-feeding rats, ICV injection; format: in vivo, rat
Method in brief: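 Adult male Wistar rats, housed individually on a 12-12h light:dark cycle with chow. Third-ventricle cannula implanted under isoflurane, recovery ≥7 days, placement verified by a plasma glucose rise after ICV 5-thio-D-glucose. ICV pre-treatment with vehicle or test peptide, then 1 h later AgRP (0.01 nmol) or vehicle; n=8–10/group. Body weight gain followed over 5 days.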

[5] = tested on: Melan-a cells (MC1R activation); conditions: ref Candille et al., 2007; cited from earlier work
[6] = target: T1, MC1R; conditions: read-out: MC1R Ki; ref Kiefer et al., 1998; cited from earlier work

T1 sequence (Q01726 whole entry): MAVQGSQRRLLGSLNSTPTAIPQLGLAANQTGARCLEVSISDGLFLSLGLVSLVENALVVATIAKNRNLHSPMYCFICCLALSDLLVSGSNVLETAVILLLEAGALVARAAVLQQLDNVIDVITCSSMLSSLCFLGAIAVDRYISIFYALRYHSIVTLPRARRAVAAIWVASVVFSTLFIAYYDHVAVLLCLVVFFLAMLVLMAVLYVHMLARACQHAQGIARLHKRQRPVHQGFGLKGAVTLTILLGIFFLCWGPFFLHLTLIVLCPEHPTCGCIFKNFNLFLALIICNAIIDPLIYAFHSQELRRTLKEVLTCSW

Ki [1]: 243 nM
Ki [2]: 206 nM
Molecule: GIINTLQKYYCRVRGGRSAVLSSLPKEEQIGKSSTRGRKCSRRKK-NH2 (disulfide 11-40) [CysT-V]

Ki [1]: > 5000 nM
Molecule: GIINTLQKYYSRVRGGRSAV-NH2 [N-term Truncate]

Molecule: Asip (from UniProt P42127)
Ki [3]: 2.6 nM

Molecule: Agouti-related protein (SPRRCVRLHESCLGQQVPCCDPCATCYCRFFNAFCYCRKLGTATNLCSRT; UniProt P56473 82-131, looked up) [AgRP]
effect on body weight (energy balance response) ([4]; ICV 0.01 nmol (submaximal dose)): increased weight gain
effect on food intake in the first 24 hours ([4]; ICV 0.01 nmol, data not shown): no detectable effect on food intake

Ki [1]: 297 nM
Ki [2]: 436 nM
Molecule: GIINTLQKYYSRVRGGRSAVLSSLPKEEQIGKSSTRGRKSSRRKK-NH2 [Cys->Ser]

Molecule: canine β-defensin 103 [CBD103]
effect on cAMP levels in Melan-a cells [5]: neither CBD103 ([Candille et al., 2007]) nor HBD3 (Figure S1A) stimulate or reduce cAMP levels

B1: RFF→AFF mutation in Asip: Asip mutant with RFF motif changed to AFF, literature value (protein)
chain: HLALEETLGDDRSLRSNSSMNSLDFSSVSIVALNKKSKKISRKEAEKRKRSSKKKASMKKVARPPPPSPCVATRDSCKPPAPACCDPCASCQCAFFGSACTCRVLNPNC
Ki [6]: > 1900 nM
